Test results reported in ChEMBL document CHEMBL5647686, “B cell receptor-induced phosphorylation of Pyk2 and focal adhesion kinase involves integrins and the Rap GTPases and is required for B cell spreading” (J Biol Chem, 2009).
Active and inactive are the calls of the source. The rule behind the calls is not given here.

Key:
[1] = biological target: Protein-tyrosine kinase 2-beta (Mus musculus) (UniProt Q9QVP9); assay: Inhibition of anti-Ig-induced tyrosine phosphorylation of Pyk2 in mouse A20 cells at 0.15 to 5 uM incubated for 45 mins before being stimulated with anti-IgG for 20 mins by immunoblotting; assay type: cell-based; details: dose 0.15-5 µM, time 65.0 min
Sequence of Protein-tyrosine kinase 2-beta (Mus musculus) (Q9QVP9 whole entry, looked up): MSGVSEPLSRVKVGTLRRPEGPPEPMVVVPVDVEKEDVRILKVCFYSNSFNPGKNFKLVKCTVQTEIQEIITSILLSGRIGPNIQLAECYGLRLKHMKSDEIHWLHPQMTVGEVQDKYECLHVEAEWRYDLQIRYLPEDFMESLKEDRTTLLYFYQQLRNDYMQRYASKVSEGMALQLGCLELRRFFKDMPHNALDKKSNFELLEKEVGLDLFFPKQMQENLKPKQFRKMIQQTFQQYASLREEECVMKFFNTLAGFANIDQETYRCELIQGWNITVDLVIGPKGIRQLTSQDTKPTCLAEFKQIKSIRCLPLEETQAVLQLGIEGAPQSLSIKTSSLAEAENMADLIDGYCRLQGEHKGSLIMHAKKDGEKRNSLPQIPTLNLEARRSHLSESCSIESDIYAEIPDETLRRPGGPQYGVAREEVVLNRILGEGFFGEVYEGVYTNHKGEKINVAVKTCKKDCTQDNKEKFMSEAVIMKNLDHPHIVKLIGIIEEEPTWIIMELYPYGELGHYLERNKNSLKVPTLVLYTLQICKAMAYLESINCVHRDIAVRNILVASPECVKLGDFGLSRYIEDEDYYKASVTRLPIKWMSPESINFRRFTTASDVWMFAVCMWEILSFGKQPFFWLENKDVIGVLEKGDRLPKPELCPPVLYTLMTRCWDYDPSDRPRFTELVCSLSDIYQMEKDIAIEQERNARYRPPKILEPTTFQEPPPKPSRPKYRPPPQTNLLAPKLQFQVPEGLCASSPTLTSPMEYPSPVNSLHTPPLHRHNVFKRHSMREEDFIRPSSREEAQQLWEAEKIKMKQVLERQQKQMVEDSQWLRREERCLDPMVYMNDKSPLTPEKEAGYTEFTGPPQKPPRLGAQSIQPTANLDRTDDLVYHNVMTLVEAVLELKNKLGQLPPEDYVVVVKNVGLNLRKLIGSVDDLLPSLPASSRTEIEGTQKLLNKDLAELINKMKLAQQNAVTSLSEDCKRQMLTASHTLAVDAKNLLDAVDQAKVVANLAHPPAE
Outline: (§1)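 A20 cells held in suspension in modified HEPES-buffered saline were treated with inhibitor at graded concentrations or DMSO for 45 min, then stimulated with 20 μg/ml anti-IgG for 20 min. Unstimulated controls were kept 45 min plus 20 min without stimulus. Cold lysis buffer was added, and lysates cleared. Pyk2 immunoprecipitates were blotted with 4G10 anti-Tyr(P) and reprobed for Pyk2. Whole lysates were blotted with 4G10 for total phosphotyrosine and for phospho-Erk.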

A20 [2] = assay: Inhibition of anti-IgG-induced B-cell spreading in mouse A20 cells plated on fibronectin assessed as reduction in number of A20 cells that developed an elongated and spread morphology at 2.5 uM for 1 to 4 hrs by immunofluorescence assay; assay type: functional, cell-based; details: time 1-4 hrs
Outline: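 A20 cells pretreated 45 min with DMSO or 2.5 μm inhibitor in RPMI 1640 with 2% FCS, plated at 37 °C on wells coated with 2.63 μg/cm² fibronectin (BSA-blocked), and stimulated with 10 μg/ml soluble anti-IgG for 1, 2 or 4 h. Phase-dark cells with elongated or irregular shape counted as spread. Percentage of adherent cells; >150 cells counted per experiment, three experiments; one-tailed paired t test.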

[3] = biological target: Protein-tyrosine kinase 2-beta (Mus musculus) (UniProt Q9QVP9); assay: Inhibition of anti-Ig-induced tyrosine phosphorylation of Pyk2 in mouse A20 cells plated on collagen/fibronectin ECM at 0.15 to 5 uM incubated for 45 mins before being stimulated with anti-IgG for 20 mins by immunoblotting; assay type: cell-based; details: dose 0.15-5 µM, time 65.0 min
A20 [4] = assay: Inhibition of anti-Ig-induced tyrosine phosphorylation of FAK in mouse A20 cells plated on collagen/fibronectin ECM conditions at 0.15 to 5 uM incubated for 45 mins before being stimulated with anti-IgG for 20 mins by immunoblotting; assay type: cell-based; details: dose 0.15-5 µM, time 65.0 min
[5] = biological target: Protein-tyrosine kinase 2-beta (Mus musculus) (UniProt Q9QVP9); assay: Inhibition of […] tyrosine phosphorylation of Pyk2 in mouse A20 cells induced by clustering LFA-1 with plate-bound Abs at 2.5 to 5 uM incubated for 45 mins before being stimulated with anti-LFA-1 Abs for 30 mins by immunoblotting; assay type: cell-based; details: dose 2.5-5 µM, time 75.0 min
Outline: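 A20 cells pretreated 45 min with inhibitor or DMSO were added for 30 min to wells coated with 2.63 μg/cm² anti-LFA-1 Abs. Lysates were cleared, and Pyk2 or FAK immunoprecipitates were blotted with 4G10 anti-Tyr(P).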

A20 [6] = assay: Inhibition of anti-Ig-induced tyrosine phosphorylation of ERK in mouse A20 cells under suspension conditions at 0.15 to 5 uM incubated for 45 mins before being stimulated with anti-IgG for 20 mins by immunoblotting; assay type: cell-based; details: dose 0.15-5 µM, time 65.0 min; outline: as §1
[7] = Toxicity in mouse A20 cells by 7-amino-actinomycin D staining; assay type: cell-based
A20 [8] = assay: Inhibition of anti-Ig-induced SRC dependent overall protein tyrosine phosphorylation in mouse A20 cells under suspension conditions at 0.15 to 5 uM incubated for 45 mins before being stimulated with anti-IgG for 20 mins by immunoblotting; assay type: cell-based; details: dose 0.15-5 µM, time 65.0 min; outline: as §1
[9] = biological target: Tyrosine-protein kinase SYK (Mus musculus) (UniProt P48025); assay: Inhibition of anti-Ig-induced SYK dependent overall protein tyrosine phosphorylation in mouse A20 cells under suspension conditions at 0.15 to 5 uM incubated for 45 mins before being stimulated with anti-IgG for 20 mins by immunoblotting; assay type: cell-based; details: dose 0.15-5 µM, time 65.0 min; outline: as §1
Sequence of Tyrosine-protein kinase SYK (Mus musculus) (P48025 whole entry, looked up): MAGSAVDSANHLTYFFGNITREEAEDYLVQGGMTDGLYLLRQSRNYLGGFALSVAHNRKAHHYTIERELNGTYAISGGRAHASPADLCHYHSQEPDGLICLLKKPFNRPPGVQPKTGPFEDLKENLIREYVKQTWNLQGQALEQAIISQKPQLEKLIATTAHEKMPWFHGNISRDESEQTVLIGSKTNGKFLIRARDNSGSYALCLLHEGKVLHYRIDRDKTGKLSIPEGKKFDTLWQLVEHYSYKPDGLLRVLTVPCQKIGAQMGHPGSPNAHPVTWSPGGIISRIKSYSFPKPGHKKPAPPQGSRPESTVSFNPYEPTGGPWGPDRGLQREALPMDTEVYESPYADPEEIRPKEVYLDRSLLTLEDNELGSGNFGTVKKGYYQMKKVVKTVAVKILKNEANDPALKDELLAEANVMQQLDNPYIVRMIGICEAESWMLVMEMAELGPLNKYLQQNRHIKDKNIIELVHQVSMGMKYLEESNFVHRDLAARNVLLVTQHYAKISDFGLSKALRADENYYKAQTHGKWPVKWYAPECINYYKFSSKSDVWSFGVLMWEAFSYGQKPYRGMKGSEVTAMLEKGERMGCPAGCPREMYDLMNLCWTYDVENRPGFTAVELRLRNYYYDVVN

A20 [10] = assay: Inhibition of LFA-1 Ab-induced B-cell spreading in mouse A20 cells plated on anti-LFA-1 Ab coated plates at 2.5 uM for 1 to 3 hrs by immunofluorescence assay; assay type: functional, cell-based; details: time 1-3 hrs
Outline: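 A20 B lymphoma cells pretreated 45 min with DMSO or 2.5 μm inhibitor, then added to wells coated overnight at 4 °C with 2.63 μg/cm² rat anti-mouse LFA-1 mAb and blocked with 2% BSA/PBS. Incubated at 37 °C in RPMI 1640 with 2% FCS for 1 or 3 h. Cells scored as spread when phase dark, elongated or irregular with membrane processes. Percentage of adherent cells spread; mean ± S.E., >150 cells per experiment, three experiments; one-tailed paired t test vs DMSO.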

CN(c1ccccc1CNc1nc(Nc2ccc3c(c2)CC(=O)N3)ncc1C(F)(F)F)S(C)(=O)=O
inhibition [1]: Active | inhibition (A20 [2]): Active | inhibition [3]: Active | inhibition (A20 [4]): Active | inhibition [5]: Active | inhibition (A20 [6]): inactive | Activity [7]: Non-Toxic | inhibition (A20 [8]): inactive | inhibition [9]: inactive | inhibition (A20 [10]): Active
